Results: paper PMC3711074 (Chemistry & biology, 2013)

Legend:
UBC9 (SUMO E2 enzyme) = UBC9 (SUMO E2 enzyme) (Homo sapiens, UniProt P63279); experiment: reconstituted sumoylation cascade, electrophoretic mobility shift IC50; format: biochemical
How it was run: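 Reconstituted cascade in 50 mM Tris pH 9.0 with 5 mM MgCl2 and 1 mM DTT. Contains SUMO E1 0.1 µM, His-tagged SUMO-1 1.4 µM, UBC9 0.25 µM and a 5-FAM-labelled peptide substrate at 1.0 µM. Started with ATP (final 2 mM), run with test compound at varying concentrations for 90 min at room temperature, then EDTA-quenched. Conversion read by microfluidic mobility shift. IC50 from the mean of three replicates.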

[1] = target: T1, SUMO-activating enzyme 1/2 (SAE 1/2, SUMO E1) (Homo sapiens, UniProt Q9UBT2); experiment: E1-SUMO-1 thioester formation gel assay with fluorescent SUMO-1; format: biochemical
T1 sequence (Q9UBT2 1-640): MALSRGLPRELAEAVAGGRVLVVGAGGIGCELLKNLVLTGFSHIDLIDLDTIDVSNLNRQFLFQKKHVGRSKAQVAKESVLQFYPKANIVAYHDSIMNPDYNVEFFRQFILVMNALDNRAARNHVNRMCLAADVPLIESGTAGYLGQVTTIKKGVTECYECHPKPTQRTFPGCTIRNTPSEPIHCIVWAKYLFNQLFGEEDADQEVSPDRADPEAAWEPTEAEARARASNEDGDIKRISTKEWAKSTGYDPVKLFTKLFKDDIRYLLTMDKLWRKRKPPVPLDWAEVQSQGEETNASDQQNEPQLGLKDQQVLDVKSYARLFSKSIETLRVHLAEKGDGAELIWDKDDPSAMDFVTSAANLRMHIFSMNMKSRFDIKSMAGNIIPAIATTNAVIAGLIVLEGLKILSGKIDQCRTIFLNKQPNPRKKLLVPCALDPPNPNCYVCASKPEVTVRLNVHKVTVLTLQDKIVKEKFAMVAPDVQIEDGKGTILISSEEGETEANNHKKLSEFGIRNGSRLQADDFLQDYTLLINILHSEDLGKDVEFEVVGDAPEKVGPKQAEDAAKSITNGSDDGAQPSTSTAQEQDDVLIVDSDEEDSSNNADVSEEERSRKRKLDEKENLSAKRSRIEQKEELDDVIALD
T1 sequence (Q9UBE0 1-346 partner): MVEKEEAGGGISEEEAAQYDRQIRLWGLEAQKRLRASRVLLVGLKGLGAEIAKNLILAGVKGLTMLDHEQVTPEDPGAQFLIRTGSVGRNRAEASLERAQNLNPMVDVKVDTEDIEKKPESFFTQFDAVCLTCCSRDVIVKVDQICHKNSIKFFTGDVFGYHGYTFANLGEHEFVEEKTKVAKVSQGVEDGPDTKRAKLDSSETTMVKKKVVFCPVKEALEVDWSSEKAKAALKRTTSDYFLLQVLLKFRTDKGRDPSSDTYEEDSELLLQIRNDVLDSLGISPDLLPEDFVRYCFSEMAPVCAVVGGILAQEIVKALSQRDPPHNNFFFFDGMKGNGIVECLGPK

UBC9 (SUMO E2 enzyme), sequence (P63279 2-158): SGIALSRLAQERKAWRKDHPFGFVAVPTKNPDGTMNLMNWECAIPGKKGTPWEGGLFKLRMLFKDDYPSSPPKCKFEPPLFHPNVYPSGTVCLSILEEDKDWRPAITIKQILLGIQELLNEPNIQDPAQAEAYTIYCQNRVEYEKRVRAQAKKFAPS
UBC9 (SUMO E2 enzyme), sequence (P63165 2-97 partner): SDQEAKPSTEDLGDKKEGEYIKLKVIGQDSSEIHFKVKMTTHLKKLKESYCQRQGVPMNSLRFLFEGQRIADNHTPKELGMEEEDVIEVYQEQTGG

Compound | IC50 (UBC9 (SUMO E2 enzyme)) [µM] | IC50 [1] [µM]
O=c1cc(-c2ccc(O)c(O)c2O)oc2ccccc12 [2-D08, 2’,3’,4’-trihydroxyflavone] | 6 ± 1.3 | –
CCCCCC/C=C\CCCCCCCc1cccc(O)c1C(=O)O [ginkgolic acid] | – | 9.1
